Measured values from ChEMBL document CHEMBL3259668, “Synthesis of N-benzenesulfonamide-1H-pyrazoles bearing arylsulfonyl moiety: novel celecoxib analogs as potent anti-inflammatory agents” (Eur J Med Chem, 2014).

How the values were obtained:
Rattus norvegicus [1] = experiment: Antiinflammatory activity in ip dosed Sprague-Dawley rat assessed as inhibition of carrageenan-induced foot paw edema after 1 hr by plethysmometer analysis; type: functional; conditions: Sprauge-Dawley
In short: (§1)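 Rats fasted at least 16 h with free access to water. Compounds were given as a suspension in 0.5% methyl cellulose, with a vehicle-only negative control group. Paw volume was measured by water displacement on a plethysmometer before and after treatment. Inhibition (%) = (1 − D/C) × 100, where D and C are the paw-volume changes in treated and control groups.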

Rattus norvegicus [2] = experiment: Antiinflammatory activity in ip dosed Sprague-Dawley rat assessed as inhibition of carrageenan-induced foot paw edema after 2 hrs by plethysmometer analysis; type: functional; conditions: Sprauge-Dawley; in short: as §1
Rattus norvegicus [3] = experiment: Antiinflammatory activity in ip dosed Sprague-Dawley rat assessed as inhibition of carrageenan-induced foot paw edema after 3 hrs by plethysmometer analysis; type: functional; conditions: Sprauge-Dawley; in short: as §1
[4] = Toxicity in ip dosed mouse assessed as behavioral changes and death during observation up to 72 hrs; type: organism-based; conditions: in vivo
In short: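 Male mice in groups, given test compounds intraperitoneally at various doses. Watched continuously for up to 6 h, then kept under observation for 72 h, recording all behavioural changes and deaths. Percentage of deaths at each dose was converted to probits to calculate LD50 (mM/kg).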

Mus musculus [5] = experiment: Analgesic activity in ip dosed albino Swiss mouse after 0.5 hrs by hot plate test; type: functional
In short: (§2)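 Mice given a single intraperitoneal dose of test compound (5-200 mg/kg). Reaction time on the hot plate was measured before treatment as the control and again at 15, 30, 60 and 120 min after injection, with a 60 s cut-off. Each animal served as its own control.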

Mus musculus [6] = experiment: Analgesic activity in ip dosed albino Swiss mouse after 1 hr by hot plate test; type: functional; in short: as §2
Mus musculus [7] = experiment: Analgesic activity in ip dosed albino Swiss mouse after 2 hrs by hot plate test; type: functional; in short: as §2
[8] = biological target: T1, Prostaglandin G/H synthase 1 (Ovis aries) (UniProt P05979); experiment: Inhibition of ovine COX1 at 5 uM
T1 sequence (whole entry): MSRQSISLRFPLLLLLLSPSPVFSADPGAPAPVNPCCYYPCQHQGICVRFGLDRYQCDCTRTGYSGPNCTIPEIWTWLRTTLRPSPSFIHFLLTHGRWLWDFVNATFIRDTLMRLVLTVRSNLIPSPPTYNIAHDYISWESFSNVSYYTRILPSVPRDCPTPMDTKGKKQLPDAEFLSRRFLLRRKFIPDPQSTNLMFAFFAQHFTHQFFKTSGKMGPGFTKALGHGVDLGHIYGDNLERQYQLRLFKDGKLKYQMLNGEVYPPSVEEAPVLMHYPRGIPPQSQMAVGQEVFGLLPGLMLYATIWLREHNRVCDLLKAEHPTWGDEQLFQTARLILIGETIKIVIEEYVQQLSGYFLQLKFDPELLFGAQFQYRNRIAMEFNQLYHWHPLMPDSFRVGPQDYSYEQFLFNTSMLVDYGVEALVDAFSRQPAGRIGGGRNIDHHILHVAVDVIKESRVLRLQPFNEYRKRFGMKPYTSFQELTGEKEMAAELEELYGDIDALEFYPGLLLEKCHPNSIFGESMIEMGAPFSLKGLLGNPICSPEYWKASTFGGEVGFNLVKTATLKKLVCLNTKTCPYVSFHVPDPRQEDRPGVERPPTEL

Ovis aries = species: Ovis aries; experiment: Selectivity index, ratio of ovine COX2 to ovine COX1
Rattus norvegicus [9] = experiment: Gastrointestinal toxicity in albino rat assessed as ulcer index at 100 umol/kg, po qd for 3 days measured 6 hrs after last dose; conditions: in vivo, 100 µmol/kg

Compound	ED50 (Rattus norvegicus [1]) [µM/kg]	ED50 (Rattus norvegicus [2]) [µM/kg]	ED50 (Rattus norvegicus [3]) [µM/kg]	LD50 at 72 h [4] [µmol/kg]	ED50 (Mus musculus [5]) [µM/kg]	ED50 (Mus musculus [6]) [µM/kg]	ED50 (Mus musculus [7]) [µM/kg]	inhibition [8] [%]	Selectivity Index (Ovis aries)	UI (Rattus norvegicus [9])
O=S(=O)(C/C(=N/O)c1ccccc1)c1ccccc1	285	245	256	17400	320	265	244	–	–	–
O=C(CS(=O)(=O)c1ccccc1)c1ccccc1	238	232	242	19700	250	158	145	–	–	–
O=C(CS(=O)(=O)c1ccccc1)c1ccc(Br)cc1	550	350	327	12400	218	318	318	–	–	–
CC(=O)c1nn(-c2ccc(S(N)(=O)=O)cc2)c(-c2ccc(Br)cc2)c1S(=O)(=O)c1ccccc1	87	64	68	7100	57	81	80	34	0.79	2.86
O=S(=O)(C/C(=N/Nc1ccccc1)c1ccccc1)c1ccccc1	270	248	256	14600	285	319	345	–	–	–
Cc1ccc(/C(CS(=O)(=O)c2ccccc2)=N\O)cc1	271	238	237	9000	212	203	200	–	–	–
Cc1ccc(S(=O)(=O)CC(=O)c2ccc(Br)cc2)cc1	213	213	200	12700	73	69	66	–	–	–
CC(=O)c1nn(-c2ccc(S(N)(=O)=O)cc2)c(-c2ccccc2)c1S(=O)(=O)c1ccccc1	363	376	372	10100	311	261	261	–	–	–
Cc1ccc(C(=O)CS(=O)(=O)c2ccccc2)cc1	145	137	133	14300	168	408	434	–	–	–
CC(=O)c1nn(-c2ccc(S(N)(=O)=O)cc2)c(-c2ccc(Br)cc2)c1S(=O)(=O)c1ccc(C)cc1	75	54	51	7100	69	195	204	3	13	0.98
Cc1ccc(-c2cc(C(F)(F)F)nn2-c2ccc(S(N)(=O)=O)cc2)cc1 [CELECOXIB]	89	89	86	9800	156	72	70	–	–	0.92
CC(=O)c1nn(-c2ccc(S(N)(=O)=O)cc2)c(-c2ccc(C)cc2)c1S(=O)(=O)c1ccccc1	112	102	95	10100	50	147	147	18	1.83	2.25
Cc1ccc(/C(CS(=O)(=O)c2ccccc2)=N\Nc2ccccc2)cc1	280	181	169	11500	220	260	288	–	–	–
